UBC9 SUMO inh – inhibitors of human SUMOylation (UBC9); inhibition, % at 35 µM; hit rate 0.36% among 290,000; AID 2006; HTRF SUMOylation assay, SAE1/SAE2 + UBC9, in vitro; in the data active means inhibition above about 50%, passing the limit was not always enough
Target sequence (P63279 whole entry, looked up): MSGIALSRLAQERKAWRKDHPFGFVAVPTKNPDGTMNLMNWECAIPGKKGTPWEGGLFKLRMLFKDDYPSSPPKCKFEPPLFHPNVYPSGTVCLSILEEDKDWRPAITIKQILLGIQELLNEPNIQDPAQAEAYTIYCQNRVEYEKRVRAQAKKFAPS
NS3 helicase inh – HCV NS3 helicase inhibition; NS3 helicase DNA unwinding, Cy5 molecular beacon fluorescence; inhibition, % at 10.9 µM; hit rate 0.56% among 290,000;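 active means inhibition above the mean of all tested compounds plus 3 SD, set per campaign, cut at about 35% in these data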
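System: Hepatitis C virus NS3 helicase domain fragment enzyme | Reagent: Annealed dual-labelled DNA beacon duplex, ATP-started | Compound dosing: 10.9 µM single point, 0.8% DMSO | Incubation: 1 h reaction at 25 °C, ATP-initiated | Technique: Cy5 fluorescence | Evaluation: Percent inhibition from t60/t0 fluorescence ratio | Benchmarks: Low DMSO, high thioflavine S at 110 µM | Replication: Singlicate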
IMP-1 inh – blocks Pseudomonas aeruginosa IMP-1 metallo-beta-lactamase | inhibition, % at 5.6 µM | purified IMP-1, nitrocefin hydrolysis, epi-absorbance fluorescence | hit rate 0.45% among 290,000;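 active means inhibition above the mean plus 3 SD of all compounds in the same screening run, cut at about 4.5% in these data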
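Material – recombinant IMP-1 enzyme, purified · Amount – IMP-1 0.2 nM before substrate addition · Medium – HEPES buffer pH 7.1 with ZnSO4 and Brij 35 · Timing – 25 °C, 15 min preincubation, 25 min reaction · Measured by – plate fluorescence quenching by hydrolysis product, ex 480/em 530 nm · Read-out – percent enzyme inhibition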
VIM-2 inhibitor – inhibitors of Pseudomonas aeruginosa VIM-2 metallo-beta-lactamase; AID 1527; purified VIM-2, nitrocefin hydrolysis, epi-absorbance fluorescence; inhibition, % at 5.6 µM; hit rate 0.89% among 290,000;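 active means inhibition above the mean of all tested compounds plus 3 SD, cutoff set per screening run, cut at about 7.5% in these data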;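 further: red hydrolysis product quenches plate fluorescence so inhibitors raise well fluorescence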
PHOSPHO1 inh – blocks human PHOSPHO1 phosphatase activity; recombinant PHOSPHO1, absorbance phosphatase assay; inhibition, % at 13.3 µM; hit rate 1.1% among 290,000; AID 1565; in the data active means inhibition above about 60%
Target sequence (Q8TCT1 whole entry, looked up): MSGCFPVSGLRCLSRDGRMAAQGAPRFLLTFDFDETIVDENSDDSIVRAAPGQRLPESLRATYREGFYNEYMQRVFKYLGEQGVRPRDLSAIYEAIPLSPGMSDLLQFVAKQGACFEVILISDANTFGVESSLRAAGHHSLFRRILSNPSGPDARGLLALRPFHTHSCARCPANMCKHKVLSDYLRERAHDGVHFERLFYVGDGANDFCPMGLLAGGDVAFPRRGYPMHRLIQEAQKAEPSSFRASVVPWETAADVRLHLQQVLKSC
HCV core dimer – blocks dimerization of HCV core protein; inhibition, % at 5 µM; hit rate 0.33% among 300,000; TR-FRET GST/Flag-core106 dimerization, 1536-well;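 active means inhibition above the mean of all tested compounds plus 3 SD, set per screening campaign, cut at about 45% in these data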
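Assay system – GST-tagged and Flag-tagged HCV core protein residues 1-106 · Quantity – core106 proteins, GST 13.5 nM and Flag 17 nM · Benchmarks – unlabelled core106 and no-GST-core106 wells · Read-out basis – percent inhibition of core106 dimerization signal · Detection – time-resolved FRET, ex 340 nm, em 617 and 671 nm · Schedule – 4 h at 22.5 °C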
Hits are given with their value; . = inactive; / = no result shown. Hits are enriched below; roughly 3.1% of the tested compounds scored in any of these assays.

SMILES	UBC9 SUMO inh	NS3 helicase inh	IMP-1 inh	VIM-2 inhibitor	PHOSPHO1 inh	HCV core dimer
Cc1ccc(N2CC(C(=O)NCCN3CCOCC3)CC2=O)cc1C (stereo unspecified)	.	.	.	.	.	.
Cc1cc(/C=c2/sc3nc4ccccc4n3c2=O)c(C)n1-c1ccccn1	.	.	.	.	75	.
O=C(O)C1Nc2c(cccc2C(F)(F)F)C2C=CCC12 (stereo unspecified)	.	.	.	.	.	/
O=C(O)CCCN1C(=O)/C(=C/c2cn(-c3ccccc3)nc2-c2cccs2)SC1=S	.	.	.	.	72.1	/
CCOC(=O)c1cnc(-n2nc(C)cc2C)nc1Nc1ccccc1OC	.	.	.	.	.	/
COC(OC)C1(C)C(C#N)=C(N)Oc2c1c(=O)oc1ccccc21 (stereo unspecified)	.	.	.	.	/	.
COc1ccc(NC(=S)Nc2ccc(OC)cc2OC)c(OC)c1	.	.	.	.	64.1	.
O=C(/C=C/c1ccco1)NCC1CCCO1 (stereo unspecified)	.	.	.	.	.	.
O=C(CSc1ncn(-c2ccccc2)n1)Nc1ccc2c(c1)OCO2	.	.	.	.	82	.
CCOC(=O)C1=C(O)/C(=C/c2cn(CC(=O)N3CCCC3)c3ccccc23)SC1=Nc1ccccc1	.	.	.	.	.	/
Cc1csc(N)n1	.	.	.	.	.	.
COc1cccc(-c2cc(C(F)(F)F)nc(-n3cncn3)n2)c1	.	.	.	8.7	.	.
CN(C)CCCNS(=O)(=O)c1ccc(N2CCC(c3ccc(Cl)cc3)=N2)cc1	65.2	.	.	.	.	.
Cc1ccc(S(=O)(=O)N2CCOCC2)cc1C(=O)O	.	.	.	.	.	.
Cc1cc(=O)oc2cc(OCCSCCN3CCCCC3)ccc12	.	.	.	.	.	.
CCN=C1NN=C(c2cc(C)n(Cc3ccco3)c2C)CS1	.	.	.	.	.	48
Cc1ccc(C)c(-c2nc3ccc(N)cc3[nH]2)c1	50	.	.	.	.	.
COC(=O)c1ccccc1NC(=S)N1CCN(c2ccc(OC)cc2)CC1	.	.	.	.	.	.
S=C1Cc2ccccc2N1	60.4	.	.	.	.	/
Nc1ccc(-c2nc3ccc(N)cc3[nH]2)cc1	66	.	.	.	.	.
Cc1coc2c(C)c3oc(=O)c4c(c3cc12)CCC4	/	.	.	.	/	/
Cc1cc2c3c(ccc(C)c3n1)N=CN2c1ccccc1	.	.	.	8.4	.	.
CCOC(=O)c1cnc(-n2nc(C)cc2C)nc1Nc1ccc(OC)cc1	.	.	.	11	.	.
Cc1oc2c(c1C(=O)c1ccc(Cl)cc1)C(=O)C(=O)c1ccccc1-2	71.0	.	.	.	.	/
COc1ccc(C2NC(=O)C(C#N)=C(S)N2c2ccc(C)cc2)cc1OC (stereo unspecified)	.	.	.	.	.	.
SMILES	UBC9 SUMO inh	NS3 helicase inh	IMP-1 inh	VIM-2 inhibitor	PHOSPHO1 inh	HCV core dimer
COc1ccc(C2/C(=C(/O)c3ccccc3)C(=O)C(=O)N2C)cc1OC (stereo unspecified)	.	.	.	.	.	.
O=C(CSc1ccccn1)N1CCN(c2cccc(Cl)c2)CC1	.	.	.	.	82.6	.
Nc1c(/C=C2/C=CC(=O)C(O)=C2)c(=O)nc2sc(CC(=O)N3CCCC3)nn12	.	.	.	.	.	.
N#CCCN1CCN(C(=S)c2ccc(-c3cccc(Cl)c3)o2)CC1	.	.	.	.	.	.
CCOc1ccc(-c2nnc(-c3cccnc3)o2)cc1OCC	.	.	.	11.3	.	.
COc1ccc(Oc2coc3cc(O)ccc3c2=O)cc1	.	.	25	.	.	/
O=C1NC(=S)N/C1=C/c1cc([N+](=O)[O-])ccc1O	.	.	.	.	82	.
O=C(Nc1nccs1)c1cc(-c2ccco2)nc2ccccc12	/	.	.	.	.	84
CN(/N=C/C=C/c1ccccc1)C1=NS(=O)(=O)c2ccccc21	.	.	.	.	.	.
O=C(CNC(=O)c1ccccc1)OCc1cc(=O)n2cc(Br)ccc2n1	.	.	.	.	.	.
O=C(Nc1nnc(SCC(=O)N2CCOCC2)s1)c1ccccc1Cl	.	.	.	.	65.6	.
Cc1cc(=O)oc2cc(NC(=O)c3ccc(OC(F)F)cc3)ccc12	.	.	8.7	.	.	.
Cc1ccc(C(CCNC(C)c2cccs2)c2ccco2)cc1 (stereo unspecified)	.	.	.	.	.	.
COCc1ccc(C(=O)NC2CCCc3c2cnn3-c2cc(C)cc(C)c2)s1 (stereo unspecified)	.	.	.	.	.	/
CN1CCN(c2ccc(NC(=S)NC(=O)c3cccc4c(Cl)cccc34)cc2)CC1	.	.	.	8.3	.	.
C1CCC(c2nn3c(-c4n[nH]c5c4CCC5)nnc3s2)CC1	.	.	.	.	.	50.9
O=C(C1CCN(C2CCN(Cc3ccsc3)CC2)CC1)N1CCOCC1	.	.	.	.	.	.
CCc1cccc(CC)c1NC(=O)COC(=O)c1ccccc1-c1nc2ccccc2s1	.	.	.	.	177.7	.
O=C1NC(=O)/C(=C\c2ccc(O)cc2O)S1	.	.	6.0	.	.	.
CC(=O)c1ccccc1C(=O)N1CCC(n2nccc2NC(=O)C2CC2)CC1	.	.	.	.	65.8	/
O=C(Nc1nnc(SCC(=O)N2CCCCC2)s1)c1ccccc1F	.	.	.	9.2	.	.
O=C(c1nnsc1S(=O)c1ccc(Cl)cc1)N1CCOCC1 (stereo unspecified)	.	.	.	.	.	/
Cc1ccc(C(=O)c2coc3c2C(=O)C(=O)c2ccccc2-3)cc1	.	.	.	.	84.6	.
CCNC(=O)C(=O)Nc1cc2c3c(c1)CCC(=O)N3CCC2	.	.	.	.	65	.
COCCn1c(SCC(=O)NC(C)c2ccc(F)cc2)nc2ccccc21 (stereo unspecified)	.	.	.	.	.	.
SMILES	UBC9 SUMO inh	NS3 helicase inh	IMP-1 inh	VIM-2 inhibitor	PHOSPHO1 inh	HCV core dimer
CC(C)OC(=O)c1cccc2c1C(=O)c1ccccc1-2	.	.	.	10	.	.
CC(C)c1nc(Cl)c(C#N)c2c1CSC(C)(C)C2	.	.	.	.	.	.
O=c1cc(CSc2nnnn2-c2ccccc2)nc2sccn12	.	.	.	.	.	.
COc1cc(C(=O)OCC(=O)N(C)c2ccccc2)cc(OC)c1OC	.	.	.	.	.	.
COc1ccc(C2=NC(=O)NC2c2ccc(OC)cc2)cc1 (stereo unspecified)	.	.	.	.	.	.
COC(=O)c1cccc(N(CC(=O)NC2CCCC2)C(=O)CNC(=O)c2cccs2)c1	.	.	.	.	.	.
CCCS(=O)(=O)N1CCCC(C(=O)NCC2CCCO2)C1 (stereo unspecified)	.	.	4.9	.	.	.
COc1ccc(CNC(=O)CN(Cc2ccco2)C(=O)CCC(=O)Nc2ccccn2)cc1	.	.	.	.	.	.

Compound activity from PubChem BioAssay.
